Data published in ChEMBL document CHEMBL2375255, “New quinazoline derivatives for telomeric G-quadruplex DNA: effects of an added phenyl group on quadruplex binding ability” (Eur J Med Chem, 2013).
Activity calls are given as the source filed them. The calls are words filed in the database; no cut-off is given here.

Tests used:
Homo sapiens [1] = species on record: Homo sapiens; assay: Binding affinity to human telomeric G-quadruplex 5'-d(GGG[TTAGGG]3)-3' DNA assessed as change in melting temperature at 25 uM measured at 290 nM wavelength by circular dichroism spectroscopic analysis
Outline: (§1)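 HTG21 in 10 mM Tris-HCl, pH 7.4, 60 mM KCl. CD melting profiles were read at 265 nm and at 290 nm, and ΔTm was determined from them.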

[2] = Binding affinity to biotinylated duplex DNA (unknown origin) by surface plasmon resonance analysis
Outline: (§2)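 SPR with a Neutravidin-coated sensor chip. Biotinylated duplex DNA and biotinylated HTG21 were folded in running buffer (50 mM Tris-HCl, 100 mM KCl, pH 7.4, 0.005% Tween20) and immobilized. A range of ligand concentrations was injected simultaneously over G-quadruplex, duplex and blank reference channels. Binding plots from sensorgrams gave equilibrium constants (KD).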

[3] = Binding affinity to human biotinylated telomeric G-quadruplex 5'-d(GGG[TTAGGG]3)-3' DNA by surface plasmon resonance analysis; outline: as §2
Homo sapiens [4] = species on record: Homo sapiens; assay: Binding affinity to human telomeric G-quadruplex 5'-d(GGG[TTAGGG]3)-3' DNA assessed as change in melting temperature at 25 uM measured at 265 nM wavelength by circular dichroism spectroscopic analysis; outline: as §1
Homo sapiens [5] = species on record: Homo sapiens; assay: Binding affinity to human telomeric G-quadruplex 5'-d(GGG[TTAGGG]3)-3' DNA assessed as induction of conformation conversion from antiparallel to parallel type at 25 uM after 5 mins by circular dichroism spectroscopic analysis
[6] = Binding affinity to biotinylated duplex DNA (unknown origin) up to by surface plasmon resonance analysis; outline: as §2
Homo sapiens [7] = species on record: Homo sapiens; assay: Binding affinity to human biotinylated telomeric G-quadruplex 5'-d(GGG[TTAGGG]3)-3' DNA up to 20 uM by surface plasmon resonance analysis; outline: as §2
[8] = target: Telomerase reverse transcriptase (Homo sapiens, UniProt O14746); assay: Inhibition of telomerase in human HL60 cell extract by TRAP-LIG assay; design: species or system HL-60
Telomerase reverse transcriptase, sequence (O14746 whole entry): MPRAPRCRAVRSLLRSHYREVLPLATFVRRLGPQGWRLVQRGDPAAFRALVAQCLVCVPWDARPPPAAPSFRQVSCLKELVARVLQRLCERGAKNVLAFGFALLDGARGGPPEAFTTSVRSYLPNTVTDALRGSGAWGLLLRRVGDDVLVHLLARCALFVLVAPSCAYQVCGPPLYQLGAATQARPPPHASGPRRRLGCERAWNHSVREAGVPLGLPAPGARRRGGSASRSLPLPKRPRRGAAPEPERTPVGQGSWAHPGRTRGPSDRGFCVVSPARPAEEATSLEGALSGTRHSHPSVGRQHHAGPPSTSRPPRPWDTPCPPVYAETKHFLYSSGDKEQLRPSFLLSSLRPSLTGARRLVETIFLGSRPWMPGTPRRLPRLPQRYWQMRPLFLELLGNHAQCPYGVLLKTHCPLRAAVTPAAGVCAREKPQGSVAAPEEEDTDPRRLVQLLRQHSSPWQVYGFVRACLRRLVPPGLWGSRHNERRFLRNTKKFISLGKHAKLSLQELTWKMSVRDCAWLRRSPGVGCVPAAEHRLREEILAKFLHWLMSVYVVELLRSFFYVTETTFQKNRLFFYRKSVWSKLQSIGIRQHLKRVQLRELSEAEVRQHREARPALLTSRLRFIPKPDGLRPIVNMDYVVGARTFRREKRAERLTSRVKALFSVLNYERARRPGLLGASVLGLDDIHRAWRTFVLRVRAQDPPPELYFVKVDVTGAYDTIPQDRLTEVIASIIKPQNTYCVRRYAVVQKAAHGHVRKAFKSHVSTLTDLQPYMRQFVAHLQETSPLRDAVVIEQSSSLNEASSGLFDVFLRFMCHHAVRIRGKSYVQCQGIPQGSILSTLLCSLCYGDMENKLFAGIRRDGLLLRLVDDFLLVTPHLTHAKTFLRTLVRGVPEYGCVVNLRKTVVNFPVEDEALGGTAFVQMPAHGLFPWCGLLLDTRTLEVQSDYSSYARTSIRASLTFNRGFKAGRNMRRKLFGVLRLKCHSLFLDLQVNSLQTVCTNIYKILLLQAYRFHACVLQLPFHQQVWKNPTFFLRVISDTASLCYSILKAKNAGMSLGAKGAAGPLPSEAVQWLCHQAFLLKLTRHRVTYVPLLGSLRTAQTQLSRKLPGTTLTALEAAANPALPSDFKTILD
Outline: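 TRAP-LIG: compounds added to telomerase reaction mix containing HL60 cell extract. Ligand removed after enzyme incubation, before amplification. Purified extended products PCR-amplified for 35 cycles (94 °C 30 s, 61 °C 1 min, 72 °C 1 min). IC50 determined.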

HL-60 [9] = assay: Binding affinity to G-quadruplex DNA in human HL60 cells assessed as telomere shortening at 1 uM after 12 days by restriction fragment length assay; format: cell-based
Outline: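 HL60 cells exposed to ligand for 12 days. Genomic DNA digested with Hinf1/Rsa1, run on 0.8% agarose gel and transferred to nylon membrane. DNA fixed by baking at 120 °C for 20 min. Membrane hybridized with DIG-labelled telomeric-repeat probe, then detected with anti-DIG-alkaline phosphatase.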

HL-60 [10] = assay: Cytotoxicity against human HL60 cells after 48 hrs by MTT assay; format: functional, cell-based; details: HL-60, 48 h
Outline: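 HL60 cells seeded at 1.0 × 10³ per well and exposed to a range of concentrations for 48 h at 37 °C, 5% CO₂. MTT (5 mg/mL) added for 4 h. Formazan dissolved in DMSO and OD read at 570 nm. Each dose tested in triplicate; IC50 derived from mean OD versus concentration curves.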

HL-60 [11] = assay: Cytotoxicity against human HL60 cells treated every 3 days up to 12 days; format: functional, cell-based
HL-60 [12] = assay: Induction of senescence in human HL60 cells assessed as increase in proportion of enlarged and flattened cells at 1 uM after 12 days by senescence-associated beta-galactosidase activity based optical microscopic analysis; format: functional, cell-based
Outline: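 HL60 cells treated continuously for 12 days; 0.1% DMSO as control. Cells fixed 15 min at room temperature in 2% formaldehyde/0.2% glutaraldehyde, then washed with PBS. Stained overnight at 37 °C with 1 mg/mL X-gal solution. Enlarged, flattened, stained cells viewed by optical microscopy.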

HL-60 [13] = assay: Cytotoxicity against human HL60 cells at 0.5 to 1 uM treated every 3 days up to 12 days relative to control; format: functional, cell-based
HL-60 [14] = assay: Binding affinity to G-quadruplex DNA in human HL60 cells assessed as telomere shortening at 0.01 to 1 uM after 12 days by restriction fragment length assay

Compound	ΔTm (Homo sapiens [1]) [°C]	Kd [3] [µM]	ΔTm (Homo sapiens [4]) [°C]	Activity (Homo sapiens [5])	also measured
CN(C)CCCNc1nc(-c2ccccc2NC(=O)c2ccc(NC(=O)CN3CCOCC3)cc2)nc2ccccc12	4.7	–	11.9	Active	–
CN(C)CCCNc1nc(-c2ccccc2NC(=O)CN2CCOCC2)nc2ccccc12	0	–	0.5	inactive	–
CN(C)CCCNc1nc(-c2ccc(Cl)cc2NC(=O)c2ccc(NC(=O)CCN3CCN(C)CC3)cc2)nc2ccccc12	3.4	0.276	> 28	Active	Activity [6]: inactive
CN(C)CCCNc1nc(-c2ccccc2NC(=O)CN2CCCC2)nc2ccccc12	2.6	–	7.3	Active	–
CCN(CC)CC(=O)Nc1ccccc1-c1nc(NCCCN(C)C)c2ccccc2n1	0.7	–	2.1	Active	–
CN(C)CCCNCCC(=O)Nc1ccccc1-c1nc(NCCCN(C)C)c2ccccc2n1	6.2	3.36	12.4	Active	IC50 [8]: > 50 µM; Kd [2]: 7.9 µM
CN(C)CCCNCCC(=O)Nc1ccc(C(=O)Nc2ccccc2-c2nc(NCCCN(C)C)c3ccccc3n2)cc1	–	1.11	> 28	Active	IC50 [8]: 30.9 µM; Activity [6]: inactive
CN(C)CCCNCCC(=O)Nc1ccc(C(=O)Nc2cc(Cl)ccc2-c2nc(NCCCN(C)C)c3ccccc3n2)cc1	14.8	0.379	> 28	Active	Activity (HL-60 [9]): Active; IC50 [8]: 2.3 µM; IC50 (HL-60 [10]): 1.7 µM; Activity [6]: inactive; Activity (HL-60 [11]): Dose-dependent effect; Activity (HL-60 [12]): Active; Activity (HL-60 [13]): Active; Activity (HL-60 [14]): Active
CN(C)CCCNc1nc(-c2ccccc2NC(=O)CN2CCN(C)CC2)nc2ccccc12	0.6	–	3.1	inactive	Activity (Homo sapiens [7]): inactive
CN(C)CCCNc1nc(-c2ccc(Cl)cc2NC(=O)CCN2CCN(C)CC2)nc2ccccc12	4.4	–	14.4	Active	–
CCN(CC)CCC(=O)Nc1ccccc1-c1nc(NCCCN(C)C)c2ccccc2n1	2.5	–	8.2	Active	–
CN(C)CCCNc1c2ccccc2nc2c1[nH]c1ccccc12	8	28	11.2	inactive	Kd [2]: 5.02 µM

Continued, in another order:

ΔTm (Homo sapiens [1]) [°C]	Kd [3] [µM]	ΔTm (Homo sapiens [4]) [°C]	Activity (Homo sapiens [5])	Compound	also measured
11.6	8.34	21.6	Active	CCN(CC)CC(=O)Nc1ccc(C(=O)Nc2ccccc2-c2nc(NCCCN(C)C)c3ccccc3n2)cc1	Kd [2]: 11.9 µM
2.1	–	8	Active	CN(C)CCCNc1nc(-c2ccccc2NC(=O)CCN2CCN(C)CC2)nc2ccccc12	Activity (Homo sapiens [7]): inactive
2.8	0.302	21.9	Active	CCN(CC)CCC(=O)Nc1ccc(C(=O)Nc2cc(Cl)ccc2-c2nc(NCCCN(C)C)c3ccccc3n2)cc1	Activity [6]: inactive
4.6	–	18.7	Active	CN(C)CCCNc1nc(-c2ccccc2NC(=O)c2ccc(NC(=O)CCN3CCCC3)cc2)nc2ccccc12	–
8.2	1.48	21.7	Active	CN(C)CCCNc1nc(-c2ccccc2NC(=O)c2ccc(NC(=O)CCN3CCN(C)CC3)cc2)nc2ccccc12	Kd [2]: 13.2 µM
4.7	3.06	21.6	Active	CN(C)CCCNc1nc(-c2ccc(Cl)cc2NC(=O)c2ccc(NC(=O)CCN3CCOCC3)cc2)nc2ccccc12	Activity [6]: inactive
3.6	–	8.7	Active	CN(C)CCCNc1nc(-c2ccccc2NC(=O)CCN2CCCC2)nc2ccccc12	–
8.2	–	15.3	Active	CN(C)CCCNc1nc(-c2ccccc2NC(=O)c2ccc(NC(=O)CCN3CCOCC3)cc2)nc2ccccc12	–
5.4	1.61	19.6	Active	CCN(CC)CCC(=O)Nc1ccc(C(=O)Nc2ccccc2-c2nc(NCCCN(C)C)c3ccccc3n2)cc1	Kd [2]: 22 µM
7.4	2.75	21.8	Active	CN(C)CCCNc1nc(-c2ccccc2NC(=O)c2ccc(NC(=O)CN3CCN(C)CC3)cc2)nc2ccccc12	Kd [2]: 39.7 µM
5.7	0.227	> 28	Active	CN(C)CCCNc1nc(-c2ccc(Cl)cc2NC(=O)c2ccc(NC(=O)CCN3CCCC3)cc2)nc2ccccc12	Activity [6]: inactive
0.9	–	4.3	inactive	CN(C)CCCNc1nc(-c2ccccc2NC(=O)CCN2CCOCC2)nc2ccccc12	–
11.7	–	21.4	Active	CN(C)CCCNc1nc(-c2ccccc2NC(=O)c2ccc(NC(=O)CN3CCCC3)cc2)nc2ccccc12	–
